Source: PubChem (The Scripps Research Institute Molecular Screening Center)
This is a sample that favours compounds with a hit; in the whole collection about 3.1% have one here.
GalR3 antag: antagonists of human GalR3; HEK293 GalR3-CNG cAMP membrane potential fluorescence; galR3 body fused to GalR1 C-terminus; 0.44% of 360,000 active; O60755; AID 651719; inhibition, % at 3 µM;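 active means inhibition above the screen-wide average plus 3 SD, cut at about 13% in these data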;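 further: forskolin and galanin both at EC90 stimulate the cells; cAMP rise reported by CNG channel membrane potential dye signal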
Target sequence (O60755 1-299 limits assumed): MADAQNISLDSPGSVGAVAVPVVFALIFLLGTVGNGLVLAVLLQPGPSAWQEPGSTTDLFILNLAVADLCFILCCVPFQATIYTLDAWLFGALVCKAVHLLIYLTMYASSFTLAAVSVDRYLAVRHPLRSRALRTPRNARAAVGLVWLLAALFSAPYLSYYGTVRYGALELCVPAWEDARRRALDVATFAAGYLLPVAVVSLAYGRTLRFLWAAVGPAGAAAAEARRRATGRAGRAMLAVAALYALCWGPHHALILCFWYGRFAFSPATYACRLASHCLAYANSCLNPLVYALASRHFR
GPR7 antagonist: blocks human GPR7 receptor signaling; P48145; GPR7-expressing cells, fluorescence antagonist assay; 1.1% of 290,000 active; inhibition, % at 4.4 µM; in the data active means inhibition above about 16%, passing the limit was not always enough;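 further: cells stimulated with the agonist NPW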
CHO parental Ca: signal in parental CHO cells, OX1R antagonist counter-screen | parental CHO-K1, ATP-induced calcium, Fluo-8 fluorescence | inhibition, % at 5.6 µM | 0.63% of 330,000 active | AID 463079;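 active means inhibition above that plate's mean sample inhibition plus 3 SD, cut at about 26% in these data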
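Measured by: calcium-sensitive Fluo-8 fluorescence / Test system: CHO parental line / Controls: ATP-challenged DMSO wells low, unchallenged DMSO wells high / Measure: % inhibition / Compound: single nominal dose of 5.6 µM per compound / Replicates: single well per compound, no replicates / Reagent: ATP as calcium-mobilizing challenge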
OX1R antag-1: blocks the human orexin 1 receptor; O43613; CHO/OX1R cells, Fluo-8 calcium fluorescence, orexin A; inhibition, % at 5 µM; 0.43% of 330,000 active;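 active means inhibition above its plate's threshold, mean inhibition of all tested compounds on the plate plus 3 SD, cut at about 37% in these data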
Target sequence (O43613 whole entry, looked up): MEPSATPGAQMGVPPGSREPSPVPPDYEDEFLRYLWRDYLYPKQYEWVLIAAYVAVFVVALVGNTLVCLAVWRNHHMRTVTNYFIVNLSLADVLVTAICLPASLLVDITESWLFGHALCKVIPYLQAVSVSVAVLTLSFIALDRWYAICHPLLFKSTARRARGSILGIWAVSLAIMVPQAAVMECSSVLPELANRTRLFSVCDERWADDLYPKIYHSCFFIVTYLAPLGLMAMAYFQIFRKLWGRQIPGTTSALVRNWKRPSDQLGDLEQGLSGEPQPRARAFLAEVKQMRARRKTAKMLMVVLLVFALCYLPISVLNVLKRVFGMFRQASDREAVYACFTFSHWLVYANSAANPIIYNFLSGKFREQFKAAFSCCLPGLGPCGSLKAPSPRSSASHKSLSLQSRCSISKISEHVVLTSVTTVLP
OX1R antag-2: OX1R (human) antagonism | O43613 | AID 485270 | OX1R-expressing cells, FRET antagonist read-out | inhibition, % at 6.6 µM | 1.8% of 330,000 active; in the data active means inhibition mostly above about 38%, no sharp cut-off; inactive means mostly below about 40%
OX1R Ca confirm: OX1R (human) antagonism, confirmed; shares compounds with OX1R antag-1; CHO/OX1R cells, orexin A calcium Fluo-8 fluorescence; inhibition, % at 5 µM; 38% of 1,100 active; in the data active means inhibition above about 29%
CHO Ca counter: counter-screen for OX1R antagonists: effect in parental CHO cells; inhibition, % at 5.6 µM; 9.3% of 1,100 active; shares compounds with OX1R antag-1; parental CHO-K1, ATP-induced calcium, Fluo-8 fluorescence;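 active means inhibition above a per-plate limit, the mean inhibition of that plate's test compounds plus 3 SD, cut at about 25% in these data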
OX1R HTRF conf: OX1R (human) antagonism, HTRF confirmed. shares compounds with OX1R antag-2. OX1R-expressing cells, HTRF antagonist assay. inhibition, % at 6.6 µM. 49% of 1,800 active; in the data active means inhibition above about 55%;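 further: CHO cells expressing OX1R stimulated with orexin A at about EC80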
CHO-K1 HTRF: counter-screen: parental CHO-K1 HTRF response | shares compounds with OX1R antag-2 | parental CHO-K1 cells, HTRF counterscreen | inhibition, % at 6.6 µM | 48% of 1,800 active; in the data active means inhibition above about 17%
Of the large screens only hits and unclear results are named; the others gave an inactive call (follow-up assays come after a bar, where shown).

O=C1c2ccccc2NC(c2c(Cl)cccc2Cl)N1Cc1ccccc1 (stereo unspecified)	OX1R antag-2 82 | OX1R Ca confirm inactive | CHO Ca counter inactive | OX1R HTRF conf inactive | CHO-K1 HTRF inactive
Cc1nnc(N2C(=O)C(=O)/C(=C(\O)c3ccc4c(c3)CC(C)O4)C2c2ccccc2)s1 (stereo unspecified)	none
CCc1cc2c(SCC(=O)N(CC)c3c(N)n(Cc4ccccc4)c(=O)[nH]c3=O)ncnc2s1	OX1R antag-2 84 | OX1R Ca confirm 48 | CHO Ca counter inactive | OX1R HTRF conf 93 | CHO-K1 HTRF inactive
COc1cc(/C=N/NC(=O)c2cc(-c3cccc(Br)c3)nc3ccccc23)cc(OC)c1O	OX1R antag-2 67 (no result: GPR7 antagonist) | OX1R Ca confirm 29 | CHO Ca counter inactive | OX1R HTRF conf 78 | CHO-K1 HTRF inactive
CS(=O)(=O)c1ccc2nc(NC(=O)Cc3ccccc3)sc2c1	none
Cc1ccc(NC(=O)/C=C/c2ccc(S(=O)(=O)N3CCOCC3)cc2)cc1S(=O)(=O)N(C)C	none (no result: GPR7 antagonist, CHO parental Ca, OX1R antag-1, OX1R antag-2)
CCOc1ncccc1C(=O)NCC1COc2ccccc2O1 (stereo unspecified)	OX1R antag-2 81 | OX1R Ca confirm inactive | CHO Ca counter inactive | OX1R HTRF conf 69 | CHO-K1 HTRF inactive
COc1cc(C(=O)OCC(=O)N2c3ccccc3NC(=O)C2(C)C)ccc1OCC(C)C	OX1R antag-2 56 (no result: GPR7 antagonist) | OX1R Ca confirm inactive | CHO Ca counter inactive | OX1R HTRF conf 56 | CHO-K1 HTRF inactive
CCOC(=O)C1=C(C)N(C[C@@H]2CC[C@@H](Cc3ccc(-c4ccccc4)cc3)O2)C(=O)NC1C1CC1 (stereo partly specified)	OX1R antag-1 51, OX1R antag-2 34 (no result: GPR7 antagonist) | OX1R Ca confirm inactive | CHO Ca counter inactive | OX1R HTRF conf inactive | CHO-K1 HTRF inactive
COc1ccccc1-c1ccc2c(c1)[C@@H]1C[C@H]3[C@@H](CN1CC2)[C@H](C)ON3C	none (no result: GPR7 antagonist, CHO parental Ca, OX1R antag-1, OX1R antag-2)
O=C(COC(=O)c1cc(-c2ccc(Cl)s2)nc2ccccc12)NCc1ccco1	OX1R antag-2 56 | OX1R Ca confirm inactive | CHO Ca counter inactive | OX1R HTRF conf 74 | CHO-K1 HTRF inactive
COc1ccc(-c2[nH]ncc2N=Nc2ccccc2)cc1	OX1R antag-2 98 | OX1R Ca confirm inactive | CHO Ca counter inactive | OX1R HTRF conf inactive | CHO-K1 HTRF inactive
O=C1NC[C@H](c2ccccc2)OC(=O)[C@H](Cc2ccc(F)cc2)C/C=C\C[C@H]1CC(=O)N(CCO)Cc1ccccc1	OX1R antag-1 54, OX1R antag-2 54 (no result: GPR7 antagonist) | OX1R Ca confirm 30 | CHO Ca counter inactive | OX1R HTRF conf inactive | CHO-K1 HTRF inactive
CC(C)C(=O)N1CCC1(C)C(=O)NCc1cc(Cl)ccc1F (stereo unspecified)	none (no result: GPR7 antagonist, CHO parental Ca, OX1R antag-1, OX1R antag-2)
Cc1ccc(C(C)C)c(OCCNC(=O)c2ccccc2O)c1	none
COCCNC(=O)C(c1ccc(Cl)cc1)N(CCOC)C(=O)CCC(=O)Nc1ccccn1 (stereo unspecified)	none
S=C(NCCC(c1ccccc1)c1ccccc1)Nc1cccc(Cl)c1	none
CCc1cccc(NC(=O)C2CCCN2S(=O)(=O)c2cccc3cccnc23)c1 (stereo unspecified)	OX1R antag-1 87, OX1R antag-2 89 | OX1R Ca confirm 50 | CHO Ca counter inactive | OX1R HTRF conf 85 | CHO-K1 HTRF inactive
CCOC(=O)c1c(C)[nH]c(C)c1C(=O)Cn1nnc(-c2ccccc2C)n1	OX1R antag-2 54 | OX1R Ca confirm 29 | CHO Ca counter inactive | OX1R HTRF conf 65 | CHO-K1 HTRF inactive
Oc1ccc(C=NCCc2ccccc2)cc1	none
Cc1cccc(OC(C)C(=O)Nc2ccccc2C(=O)N2CCCCC2)c1 (stereo unspecified)	none
CCN1CCN(S(=O)(=O)c2ccc(Cl)c(C(=O)N(C)Cc3ccco3)c2)CC1	none (no result: GPR7 antagonist, CHO parental Ca, OX1R antag-1, OX1R antag-2)
Cc1cc(NCCc2c[nH]c3ccccc23)ccc1Nc1cccnc1	none (no result: GPR7 antagonist, CHO parental Ca, OX1R antag-1, OX1R antag-2)
Cc1ccc(SCc2c(C(=O)N/N=C/c3ccc4c(c3)OCO4)nnn2-c2nonc2N)cc1	OX1R antag-2 60 | OX1R Ca confirm inactive | CHO Ca counter inactive | OX1R HTRF conf 82 | CHO-K1 HTRF inactive
CCNc1oc(-c2cccc3ccccc23)nc1C#N	OX1R antag-1 55, OX1R antag-2 89 | OX1R Ca confirm 39 | CHO Ca counter inactive | OX1R HTRF conf 78 | CHO-K1 HTRF inactive
O=C(c1ccccc1)N1CCN(c2ccccc2)CC1	none (no result: GPR7 antagonist, CHO parental Ca, OX1R antag-1, OX1R antag-2)
Cn1c2ccccc2c2cc(/C=N/NC(=O)c3ccccc3F)ccc21	OX1R antag-2 102 | OX1R Ca confirm inactive | CHO Ca counter inactive | OX1R HTRF conf 94 | CHO-K1 HTRF inactive
COc1ccc(-c2nc(CS(=O)CC(=O)NCc3ccc(F)cc3)c(C)o2)cc1 (stereo unspecified)	none
CCn1c(C)csc1=NC(=O)c1ccccc1O	OX1R antag-1 54, OX1R antag-2 95 | OX1R Ca confirm 42 | CHO Ca counter inactive | OX1R HTRF conf 90 | CHO-K1 HTRF inactive
COc1cccc(NC(=O)c2ccc(C(=O)c3ccccc3)o2)c1	OX1R antag-1 53, OX1R antag-2 100 | OX1R Ca confirm 33 | CHO Ca counter inactive | OX1R HTRF conf 78 | CHO-K1 HTRF inactive
CC(C)[C@H](N)C(=O)N[C@H](C(=O)N1CCC2CCN(Cc3ccccc3)CC21)C(C)C (stereo partly specified)	none (no result: GPR7 antagonist, CHO parental Ca, OX1R antag-1, OX1R antag-2)
C=CCNc1oc(-c2cccc3ccccc23)nc1C#N	OX1R antag-1 43, OX1R antag-2 69 | OX1R Ca confirm inactive | CHO Ca counter inactive | OX1R HTRF conf 55 | CHO-K1 HTRF inactive
COc1cc2c(cc1OC)C(c1ccccc1)=NCC2	none
O=C1NC[C@@H](c2ccccc2)OC(=O)[C@H](Cc2ccc(F)cc2)C/C=C\C[C@H]1CC(=O)N(CCO)Cc1ccccc1	none (no result: GPR7 antagonist)
Cc1ccc(-c2c(C(=O)N/N=C/c3ccc4c(c3)OCO4)nnn2-c2nonc2N)cc1	OX1R antag-2 74 | OX1R Ca confirm inactive | CHO Ca counter inactive | OX1R HTRF conf 88 | CHO-K1 HTRF inactive
CC(=O)Nc1ccc(S(=O)(=O)N(Cc2ccccc2)c2ccccc2F)cc1	OX1R antag-2 63 | OX1R Ca confirm 34 | CHO Ca counter inactive | OX1R HTRF conf 56 | CHO-K1 HTRF inactive
Nc1nonc1C(=O)NCCNC(=O)c1cccc(Cl)c1	none
CCCN(CCC)C(=O)COc1cc(=O)n(CC)c2ccccc12	none
Cc1cccc(NC(=O)[C@@H]2CCCN2S(=O)(=O)c2ccc(Cl)cc2)c1	OX1R antag-1 74, OX1R antag-2 91 (no result: GPR7 antagonist) | OX1R Ca confirm 55 | CHO Ca counter inactive | OX1R HTRF conf 89 | CHO-K1 HTRF inactive
